Measured values: ChEMBL document CHEMBL1148494, “Comparison between 5,10,15,20-tetraaryl- and 5,15-diarylporphyrins as photosensitizers: synthesis, photodynamic activity, and quantitative structure-activity relationship modeling” (J Med Chem, 2006)
Values joined by “and” are separate entries in the source; they are usually repeats but may differ in a detail not shown here. Equal entries are not always repeated.

Test system: HCT-116
Experiment: Cytotoxicity against human HCT116 cell line
Assay type: functional, cell-based
In short: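 HCT116 cells kept in DMEM, seeded at 5 × 10⁴ cells/mL, grown 48 h, then exposed to a range of PS concentrations for 24 h. PS medium swapped for PBS; visible light from a tungsten-halogen lamp for 2 h (22 mW/cm², 158.4 J/cm²). Then 24 h at 37 °C in drug-free medium. MTT 0.4 mg/mL final for 3 h; formazan in DMSO read at 570 nm. IC50 by nonlinear regression, mean of three replicates ± SE.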

Row | SMILES | IC50
1 | COc1cc(-c2c3nc(cc4ccc(cc5nc(cc6ccc2[nH]6)C=C5)[nH]4)C=C3)cc(OC)c1OC | 0.00229 µg/mL and 4.8 nM
2 | C1=Cc2nc1cc1ccc([nH]1)c(-c1ccccc1)c1nc(cc3ccc([nH]3)c2-c2ccccc2)C=C1 | 0.00263 µg/mL and 5.66 nM
3 | Oc1ccc(-c2c3nc(c(-c4ccccc4)c4ccc([nH]4)c(-c4ccccc4)c4nc(c(-c5ccccc5)c5ccc2[nH]5)C=C4)C=C3)cc1 | 0.145 µg/mL and 230 nM
4 | Oc1cccc(-c2c3nc(cc4ccc([nH]4)c(-c4ccccc4)c4nc(cc5ccc2[nH]5)C=C4)C=C3)c1 | 0.00051 µg/mL and 1.06 nM
5 | Oc1cc(-c2c3nc(c(-c4ccccc4)c4ccc([nH]4)c(-c4ccccc4)c4nc(c(-c5ccccc5)c5ccc2[nH]5)C=C4)C=C3)cc(O)c1O | 0.0353 µg/mL and 53.3 nM
6 | COc1cccc(-c2c3nc(c(-c4ccccc4)c4ccc([nH]4)c(-c4ccccc4)c4nc(c(-c5ccccc5)c5ccc2[nH]5)C=C4)C=C3)c1 | 0.0998 µg/mL and 155 nM
7 | COc1cc(-c2c3nc(c(-c4ccccc4)c4ccc([nH]4)c(-c4ccccc4)c4nc(c(-c5ccccc5)c5ccc2[nH]5)C=C4)C=C3)cc(OC)c1OC | 0.709 µg/mL and 1.01 µM
8 | COc1cccc(-c2c3nc(cc4ccc([nH]4)c(-c4cc(OC)c(OC)c(OC)c4)c4nc(cc5ccc2[nH]5)C=C4)C=C3)c1 | 0.00921 µg/mL and 15.8 nM
9 | Oc1ccc(-c2c3nc(cc4ccc([nH]4)c(-c4ccccc4)c4nc(cc5ccc2[nH]5)C=C4)C=C3)cc1 | 0.00335 µg/mL and 7.01 nM
10 | Oc1cccc(-c2c3nc(c(-c4cccc(O)c4)c4ccc([nH]4)c(-c4cccc(O)c4)c4nc(c(-c5cccc(O)c5)c5ccc2[nH]5)CC4)C=C3)c1 [TEMOPORFIN] | 0.00517 µg/mL and 7.6 nM
11 | C1=Cc2cc3ccc([nH]3)c(-c3ccccc3)c3ccc(cc4nc(cc1n2)C=C4)[nH]3 | 0.00123 µg/mL and 3.2 nM
12 | Oc1cccc(-c2c3nc(cc4ccc([nH]4)c(-c4cccc(O)c4)c4nc(cc5ccc2[nH]5)C=C4)C=C3)c1 | 0.00351 µg/mL and 7.09 nM
13 | COc1ccc(-c2c3nc(cc4ccc(cc5nc(cc6ccc2[nH]6)C=C5)[nH]4)C=C3)cc1 | 0.00077 µg/mL and 1.85 nM
14 | COc1ccc(-c2c3nc(c(-c4ccccc4)c4ccc([nH]4)c(-c4ccccc4)c4nc(c(-c5ccccc5)c5ccc2[nH]5)C=C4)C=C3)cc1 | 0.894 µg/mL and 1.39 µM
15 | COc1ccc(-c2c3nc(c(-c4ccc(OC)cc4)c4ccc([nH]4)c(-c4cc(OC)c(OC)c(OC)c4)c4nc(c(-c5ccc(OC)cc5)c5ccc2[nH]5)C=C4)C=C3)cc1 | > 1.5 µg/mL and > 1.89 µM
16 | COc1ccc(-c2c3nc(cc4ccc([nH]4)c(-c4ccccc4)c4nc(cc5ccc2[nH]5)C=C4)C=C3)cc1 | 0.00606 µg/mL and 12.3 nM
17 | COc1cccc(-c2c3nc(cc4ccc([nH]4)c(-c4ccccc4)c4nc(cc5ccc2[nH]5)C=C4)C=C3)c1 | 0.00293 µg/mL and 5.94 nM
18 | COc1cccc(-c2c3nc(cc4ccc([nH]4)c(-c4cccc(OC)c4)c4nc(cc5ccc2[nH]5)C=C4)C=C3)c1 | 0.0129 µg/mL and 24.7 nM
19 | COc1cc(-c2c3nc(cc4ccc([nH]4)c(-c4ccccc4)c4nc(cc5ccc2[nH]5)C=C4)C=C3)cc(OC)c1OC | 0.00428 µg/mL and 7.75 nM
20 | C1=Cc2nc1cc1ccc([nH]1)c(-c1ccccc1)c1ccc(cc3nc(c2-c2ccccc2)CC3)[nH]1 | 0.00151 µg/mL and 3.26 nM
21 | COc1ccc(-c2c3nc(cc4ccc([nH]4)c(-c4cc(OC)c(OC)c(OC)c4)c4nc(cc5ccc2[nH]5)C=C4)C=C3)cc1 | 0.00903 µg/mL and 15.5 nM
22 | COc1ccc(-c2c3nc(cc4ccc([nH]4)c(-c4ccc(OC)cc4)c4nc(cc5ccc2[nH]5)C=C4)C=C3)cc1 | 0.0274 µg/mL and 52.5 nM
23 | COc1cc(-c2c3nc(cc4ccc([nH]4)c(-c4cc(OC)c(OC)c(OC)c4)c4ccc(cc5nc2C=C5)[nH]4)C=C3)cc(OC)c1OC | 0.00632 µg/mL and 9.84 nM
24 | Oc1cccc(-c2c3nc(c(-c4ccccc4)c4ccc([nH]4)c(-c4ccccc4)c4nc(c(-c5ccccc5)c5ccc2[nH]5)C=C4)C=C3)c1 | 0.217 µg/mL and 344 nM
25 | Oc1cc(-c2c3nc(cc4ccc([nH]4)c(-c4ccccc4)c4nc(cc5ccc2[nH]5)C=C4)C=C3)cc(O)c1O | 0.00497 µg/mL and 9.75 nM
